The target of series [1] is T1, Prostaglandin E2 receptor EP3 subtype (Homo sapiens, UniProt P43115).
T1 sequence (P43115 whole entry): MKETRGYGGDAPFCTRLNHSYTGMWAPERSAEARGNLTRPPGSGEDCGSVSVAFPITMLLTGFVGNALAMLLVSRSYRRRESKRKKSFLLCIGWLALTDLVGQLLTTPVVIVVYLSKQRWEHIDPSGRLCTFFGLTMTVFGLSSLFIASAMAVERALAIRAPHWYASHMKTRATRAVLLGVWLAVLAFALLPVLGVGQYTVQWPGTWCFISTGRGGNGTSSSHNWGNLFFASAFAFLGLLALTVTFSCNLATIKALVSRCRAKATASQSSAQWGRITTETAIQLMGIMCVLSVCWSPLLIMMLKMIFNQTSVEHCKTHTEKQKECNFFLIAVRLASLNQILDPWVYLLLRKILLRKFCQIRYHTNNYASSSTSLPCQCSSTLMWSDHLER
The experiment in a line: Displacement of [3H]PGE2 from human EP3 receptor in buffer.

The nature of series [2]: assessed as parent compound remaining after 30 mins. Particulars: read-out: Stability; call rule not given here.
The target of series [3] is T1, Prostaglandin E2 receptor EP3 subtype. The experiment in a line: Partial displacement of [3H]PGE2 from human EP3 receptor in presence of 10% human serum.
The target of series [4] is T2, Cytochrome P450 3A4 (Homo sapiens, UniProt P08684). The series is described as follows: Inhibition of human CYP3A4 using dibenzylfluorescein as substrate. The series is classed as ADME. In short, it runs like this:
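Inhibition of human CYP3A4 with dibenzylfluorescein (DBF) as substrate. Values given as IC50.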

The target in the next series is Cytochrome P450 2C9 (Homo sapiens, UniProt P11712). The series is described as follows: Inhibition of human CYP2C9. The series is classed as ADME.
The target of series [5] is T1, Prostaglandin E2 receptor EP3 subtype. The series is described as follows: Displacement of [3H]PGE2 from human EP3 receptor in presence of 10% human serum.
For another series, the target named is Prostacyclin receptor (Homo sapiens, UniProt P43119). The experiment in a line: Binding affinity to human IP receptor by radioligand displacement assay. In short, it runs like this:
(§1)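 Radioligand displacement assays on a human prostanoid receptor panel (EP2, EP4, FP, IP). IC50 values reported in µM.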

For a further series, the species on record is Rattus norvegicus. The series is described as follows: Antithrombotic activity in rat assessed as platelet aggregation. The series is classed as functional. The gist of the method: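 Functional EP3 antagonism measured in a rat platelet aggregation assay. Values reported as EC50 in nM.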
A further series deals with Cytochrome P450 2D6 (Homo sapiens, UniProt P10635). The series is described as follows: Inhibition of human CYP2D6. The series is classed as ADME.
Series [6] has as its target Prostaglandin E2 receptor EP2 subtype (Homo sapiens, UniProt P43116). The series is described as follows: Binding affinity to human EP2 receptor by radioligand displacement assay. The gist of the method: as §1
The target of series [7] is Prostaglandin F2-alpha receptor (Homo sapiens, UniProt P43088). The experiment in a line: Binding affinity to human FP receptor by radioligand displacement assay. In short, it runs like this:
as §1

A short description of series [8]: Metabolic stability in mouse liver microsomes assessed as parent compound remaining after 30 mins. Particulars: read-out: Stability. The series is classed as ADME, Microsome. In short, it runs like this: (§2)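 Compounds incubated with liver microsomes from human, rat, mouse, dog or monkey. Read-out is percent parent compound remaining at 30 min of incubation.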

The target of series [9] is Prostaglandin E2 receptor EP4 subtype (Homo sapiens, UniProt P35408). The series is described as follows: Binding affinity to human EP4 receptor by radioligand displacement assay. In short, it runs like this:
as §1

The target in another series is T3, Cytochrome P450 1A2 (Homo sapiens, UniProt P05177).
T3 sequence (P05177 whole entry): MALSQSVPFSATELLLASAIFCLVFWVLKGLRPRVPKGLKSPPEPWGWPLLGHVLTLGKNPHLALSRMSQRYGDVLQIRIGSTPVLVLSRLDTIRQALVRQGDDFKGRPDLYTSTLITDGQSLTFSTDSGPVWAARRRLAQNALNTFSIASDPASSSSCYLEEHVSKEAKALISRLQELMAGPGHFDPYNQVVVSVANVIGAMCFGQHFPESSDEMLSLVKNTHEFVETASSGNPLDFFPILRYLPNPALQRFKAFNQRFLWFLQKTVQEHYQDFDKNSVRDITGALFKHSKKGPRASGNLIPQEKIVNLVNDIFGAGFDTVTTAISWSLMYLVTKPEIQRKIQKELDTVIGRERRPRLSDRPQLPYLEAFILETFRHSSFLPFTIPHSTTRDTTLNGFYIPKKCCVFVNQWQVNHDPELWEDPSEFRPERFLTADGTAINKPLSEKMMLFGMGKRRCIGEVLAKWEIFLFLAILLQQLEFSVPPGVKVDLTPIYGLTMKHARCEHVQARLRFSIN
The experiment in a line: Inhibition of human CYP1A2. The series is classed as ADME.

Series [10] concerns the target T2, Cytochrome P450 3A4. The experiment in a line: Inhibition of human CYP3A4 using 7-benzyloxy-4-trifluoromethylcoumarin as substrate. The series is classed as ADME. The gist of the method: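 Inhibition of human CYP3A4 with 7-benzyloxy-4-trifluoromethylcoumarin (BFC) as substrate. Values given as IC50.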
Series [11] in a line: Metabolic stability in human liver microsomes assessed as parent compound remaining after 30 mins. The series is classed as ADME, Microsome. The note with it: read-out: Stability. The gist of the method: as §2
A short description of series [12]: Metabolic stability in rat liver microsomes assessed as parent compound remaining after 30 mins. The series is classed as ADME, Microsome. Particulars: read-out: Stability. The gist of the method: as §2
Series [13] is described as follows: Half life in mouse at 6 mg/kg, iv. On the set-up: dose 6 mg/kg, route intravenous. The series is classed as ADME, organism-based. Particulars: in vivo. In short, it runs like this: (§3)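 Single iv dose of 6 mg/kg given to mouse and to rat. Half-life in hours derived from the plasma pharmacokinetic parameters, alongside predicted clearance and steady-state volume of distribution.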

A short description of series [14]: Half life in rat at 6 mg/kg, iv. The note with it: in vivo. On the set-up: dose 6 mg/kg, route intravenous. The series is classed as ADME, organism-based. The gist of the method: as §3

Structures are written as SMILES.

T2 sequence (P08684 whole entry): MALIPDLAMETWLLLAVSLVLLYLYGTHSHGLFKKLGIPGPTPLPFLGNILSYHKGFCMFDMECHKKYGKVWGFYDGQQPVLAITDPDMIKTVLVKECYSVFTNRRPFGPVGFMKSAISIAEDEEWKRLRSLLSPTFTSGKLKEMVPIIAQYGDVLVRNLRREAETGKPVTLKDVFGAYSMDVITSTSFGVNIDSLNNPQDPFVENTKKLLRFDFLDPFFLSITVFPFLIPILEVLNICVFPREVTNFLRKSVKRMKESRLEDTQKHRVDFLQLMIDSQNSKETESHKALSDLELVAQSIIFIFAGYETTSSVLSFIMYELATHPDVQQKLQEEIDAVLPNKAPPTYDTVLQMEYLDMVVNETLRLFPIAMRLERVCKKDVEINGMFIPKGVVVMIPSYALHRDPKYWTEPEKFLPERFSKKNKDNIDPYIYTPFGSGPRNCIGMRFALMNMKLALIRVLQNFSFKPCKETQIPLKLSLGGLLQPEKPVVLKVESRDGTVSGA
Cytochrome P450 2D6, sequence (P10635 whole entry): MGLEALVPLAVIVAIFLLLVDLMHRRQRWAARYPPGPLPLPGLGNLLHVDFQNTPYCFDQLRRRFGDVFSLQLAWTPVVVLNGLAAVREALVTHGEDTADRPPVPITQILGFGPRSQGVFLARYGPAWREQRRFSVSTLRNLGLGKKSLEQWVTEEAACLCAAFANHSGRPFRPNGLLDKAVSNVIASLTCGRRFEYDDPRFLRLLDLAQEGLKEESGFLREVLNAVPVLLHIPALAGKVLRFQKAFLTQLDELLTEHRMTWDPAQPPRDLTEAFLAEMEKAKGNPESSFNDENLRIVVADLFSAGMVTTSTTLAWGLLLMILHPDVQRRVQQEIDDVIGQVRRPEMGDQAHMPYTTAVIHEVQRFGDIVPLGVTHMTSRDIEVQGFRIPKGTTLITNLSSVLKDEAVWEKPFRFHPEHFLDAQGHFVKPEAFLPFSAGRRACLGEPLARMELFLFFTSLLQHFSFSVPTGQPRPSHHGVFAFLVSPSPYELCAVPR
Prostacyclin receptor, sequence (P43119 whole entry): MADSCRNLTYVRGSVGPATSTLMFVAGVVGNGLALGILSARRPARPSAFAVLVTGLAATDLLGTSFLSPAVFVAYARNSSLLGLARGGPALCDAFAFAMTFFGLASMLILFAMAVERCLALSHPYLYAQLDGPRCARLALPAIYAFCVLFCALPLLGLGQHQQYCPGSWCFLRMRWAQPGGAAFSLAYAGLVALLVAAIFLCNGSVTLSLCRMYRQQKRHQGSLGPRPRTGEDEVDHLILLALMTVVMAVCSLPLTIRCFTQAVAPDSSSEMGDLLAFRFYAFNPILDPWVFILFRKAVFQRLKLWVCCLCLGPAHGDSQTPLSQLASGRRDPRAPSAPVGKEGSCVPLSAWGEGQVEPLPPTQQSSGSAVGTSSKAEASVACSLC
Prostaglandin E2 receptor EP4 subtype, sequence (P35408 whole entry): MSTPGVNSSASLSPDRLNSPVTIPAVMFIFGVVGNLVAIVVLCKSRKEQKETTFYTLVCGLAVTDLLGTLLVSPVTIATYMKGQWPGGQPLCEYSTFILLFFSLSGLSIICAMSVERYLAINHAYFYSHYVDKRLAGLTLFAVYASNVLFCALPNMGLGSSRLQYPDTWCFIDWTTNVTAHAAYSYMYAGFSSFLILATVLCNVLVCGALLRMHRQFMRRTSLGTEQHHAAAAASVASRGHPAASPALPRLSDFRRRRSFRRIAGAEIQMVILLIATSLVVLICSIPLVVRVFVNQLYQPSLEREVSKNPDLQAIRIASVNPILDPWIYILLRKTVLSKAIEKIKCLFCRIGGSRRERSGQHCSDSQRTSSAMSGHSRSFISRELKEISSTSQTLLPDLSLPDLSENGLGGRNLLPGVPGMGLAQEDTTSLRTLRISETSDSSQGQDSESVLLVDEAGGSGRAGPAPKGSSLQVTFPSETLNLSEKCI
Prostaglandin E2 receptor EP2 subtype, sequence (P43116 whole entry): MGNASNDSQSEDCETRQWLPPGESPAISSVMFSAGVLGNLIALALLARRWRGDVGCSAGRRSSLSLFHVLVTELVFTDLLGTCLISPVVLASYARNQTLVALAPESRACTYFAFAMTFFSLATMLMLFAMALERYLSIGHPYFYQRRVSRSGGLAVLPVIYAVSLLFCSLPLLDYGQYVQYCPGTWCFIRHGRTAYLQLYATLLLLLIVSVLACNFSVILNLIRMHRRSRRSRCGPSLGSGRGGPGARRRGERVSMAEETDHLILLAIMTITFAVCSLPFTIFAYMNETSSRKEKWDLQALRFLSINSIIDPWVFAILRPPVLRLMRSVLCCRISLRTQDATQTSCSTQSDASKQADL
Cytochrome P450 2C9, sequence (P11712 whole entry): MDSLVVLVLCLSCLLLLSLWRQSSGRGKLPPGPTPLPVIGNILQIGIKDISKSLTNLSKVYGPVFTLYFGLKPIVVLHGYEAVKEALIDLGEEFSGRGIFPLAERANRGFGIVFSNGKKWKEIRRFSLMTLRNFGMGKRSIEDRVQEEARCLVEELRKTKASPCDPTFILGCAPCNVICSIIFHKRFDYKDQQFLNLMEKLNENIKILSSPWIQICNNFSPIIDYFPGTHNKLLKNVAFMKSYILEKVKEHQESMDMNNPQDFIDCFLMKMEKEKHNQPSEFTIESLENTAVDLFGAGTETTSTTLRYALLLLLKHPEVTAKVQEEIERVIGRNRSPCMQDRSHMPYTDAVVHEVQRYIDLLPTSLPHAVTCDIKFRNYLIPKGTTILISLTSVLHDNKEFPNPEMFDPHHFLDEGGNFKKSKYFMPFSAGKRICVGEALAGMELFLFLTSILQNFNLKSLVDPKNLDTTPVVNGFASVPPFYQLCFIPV
Prostaglandin F2-alpha receptor, sequence (P43088 whole entry): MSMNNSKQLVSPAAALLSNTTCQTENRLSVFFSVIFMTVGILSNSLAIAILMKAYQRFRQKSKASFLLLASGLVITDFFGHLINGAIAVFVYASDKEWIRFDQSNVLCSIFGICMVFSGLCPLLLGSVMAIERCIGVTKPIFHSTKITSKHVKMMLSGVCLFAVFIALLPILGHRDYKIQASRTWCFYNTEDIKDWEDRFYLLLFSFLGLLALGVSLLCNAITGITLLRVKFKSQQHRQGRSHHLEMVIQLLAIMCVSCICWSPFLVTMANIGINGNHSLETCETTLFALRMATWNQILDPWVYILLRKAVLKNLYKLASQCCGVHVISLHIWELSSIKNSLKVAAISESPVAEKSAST

As for `O=C(/C=C/c1cccc2c1N(Cc1ccc(Cl)cc1Cl)C(=O)C21OCCO1)NS(=O)(=O)c1cc(Cl)c(Cl)s1`, the half-maximal inhibitory concentration (IC50) in series [1] was 0.0038 µM; in series [3], “Active”. The remaining at 0.5 h in series [2] stood at 28.4%.

With `O=C(/C=C/c1cccc2c1N(Cc1ccc3ccccc3c1)C(=O)C2O)NS(=O)(=O)c1cc(F)c(F)cc1F` (stereo not drawn), the “inhibition (INH)” value against Cytochrome P450 3A4 [4] is given as “Active”; at Cytochrome P450 2C9, “Active”; against Cytochrome P450 2D6 it was “Not Active”; against Cytochrome P450 1A2 it was “Not Active”; at Cytochrome P450 3A4 [10], “Not Active”. For the same compound, the IC50 is 0.0094 µM in [5]; over 20 µM at Prostacyclin receptor; over 20 µM in series [6]; over 20 µM in [7]; 8.7 µM in [9]; 0.0006 µM in series [1]. For the same compound, the EC50 in the series listed under Rattus norvegicus worked out at 0.069 µM. Moreover, the values for the remaining at 0.5 h in [8], in series [11] and in series [12] were 73.5%, 95.6% and 99.7%, respectively.

For the compound `O=C(/C=C/c1cccc2c1N(Cc1ccc3ccccc3c1)C(=O)C2O)NS(=O)(=O)c1ccc(F)cc1` (stereo not drawn), the “inhibition (INH)” value against Cytochrome P450 3A4 [4] is given as “Active”; against Cytochrome P450 2C9 it was “Active”; at Cytochrome P450 2D6 it was “Not Active”; against Cytochrome P450 1A2 it was “Not Active”; on Cytochrome P450 3A4 [10], “Not Active”. For the same compound, the IC50 in series [5] is 0.0194 µM; at Prostacyclin receptor it was over 20 µM; in series [6], over 20 µM; in series [7] it was over 20 µM; in series [9], 15.1 µM; in [1] it was 0.0009 µM. For the same compound, the half-life in series [13] was 2.1 h; in [14], 1.75 h. For the same compound, in the series listed under Rattus norvegicus, the EC50 came to 0.063 µM. The remaining at 0.5 h amounted to 83.4% in series [8], 97.7% in [11] and 103% in series [12].

In the case of `O=C(/C=C/c1cccc2c1N(Cc1ccc3ccccc3c1)C(=O)C21OCCO1)NS(=O)(=O)c1cccs1`, the figures for the IC50 in series [5] and in [1] were 0.679 µM and 0.013 µM, respectively. Further, the remaining at 0.5 h in [2] was 37.8%.

Turning to `O=C(/C=C/c1cccc2c1N(Cc1ccc3ccccc3c1)C(=O)C2O)NS(=O)(=O)c1ccc(F)c(F)c1` (stereo not drawn), the “inhibition (INH)” value at Cytochrome P450 3A4 [4] is “Active”; against Cytochrome P450 2C9 it was “Active”; against Cytochrome P450 2D6, “Not Active”; against Cytochrome P450 1A2, “Not Active”; against Cytochrome P450 3A4 [10] it was “Not Active”. In addition, the IC50 was 0.0076 µM in [5]; over 20 µM at Prostacyclin receptor; over 20 µM in series [6]; over 20 µM in [7]; 2.3 µM in [9]; 0.0016 µM in series [1]. Also, in the series listed under Rattus norvegicus, the EC50 is 0.087 µM. Moreover, the results for the remaining at 0.5 h in series [8], in [11] and in series [12] were 72.7%, 89.3% and 87.9%, respectively.

The values are drawn from ChEMBL document CHEMBL1156157, “1,7-Disubstituted oxyindoles are potent and selective EP(3) receptor antagonists” (Bioorg Med Chem Lett, 2010).
